Results from ChEMBL document CHEMBL1121691, “Inhibition of cholesterol side-chain cleavage. 4. Synthesis of A or B ring modified azacholesterols” (J Med Chem, 1981).

Columns and labels:
Conditions in all cases: cattle
[1] = molecular target: T1, cholesterol side-chain cleavage cytochrome P450 (mitochondrial) (Bos taurus, UniProt P00189); assay: Percent inhibition of cholesterol side-chain cleavage cytochrome P450 at 100 uM in bovine adrenocortical mitochondrial acetone powder preparations
T1 sequence (P00189 whole entry): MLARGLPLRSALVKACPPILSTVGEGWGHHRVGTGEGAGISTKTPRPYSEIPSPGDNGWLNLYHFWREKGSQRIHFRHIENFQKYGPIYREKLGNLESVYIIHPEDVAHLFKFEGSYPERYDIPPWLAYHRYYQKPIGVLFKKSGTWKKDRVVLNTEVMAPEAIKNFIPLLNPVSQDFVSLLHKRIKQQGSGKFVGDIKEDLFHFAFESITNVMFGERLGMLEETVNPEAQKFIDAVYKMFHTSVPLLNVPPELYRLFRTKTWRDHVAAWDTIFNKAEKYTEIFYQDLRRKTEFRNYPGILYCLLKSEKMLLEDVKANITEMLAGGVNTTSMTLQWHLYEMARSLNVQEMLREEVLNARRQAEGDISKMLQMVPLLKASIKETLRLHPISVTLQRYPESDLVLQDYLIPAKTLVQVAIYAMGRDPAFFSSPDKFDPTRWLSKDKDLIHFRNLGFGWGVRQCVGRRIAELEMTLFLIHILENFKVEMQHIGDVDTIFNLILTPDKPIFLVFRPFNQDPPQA
Summary of the method: (§1)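 CSCC activity in adrenal preparations assayed by the previously reported method. Inhibitor tested at a final concentration of 100 μM or below. Isocaproic acid product volatilized in a heated vacuum desiccator and measured by liquid scintillation counting. Percent inhibition is taken from at least six data points across two separate experiments, with standard deviation from the mean.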

[2] = molecular target: T1, cholesterol side-chain cleavage cytochrome P450 (mitochondrial); assay: Percent inhibition of cholesterol side-chain cleavage cytochrome P450 at 1 uM in bovine adrenocortical mitochondrial acetone powder preparations; summary of the method: as §1
[3] = molecular target: T1, cholesterol side-chain cleavage cytochrome P450 (mitochondrial); assay: Percent inhibition of cholesterol side-chain cleavage cytochrome P450 at 10 uM in bovine adrenocortical mitochondrial acetone powder preparations; summary of the method: as §1

SMILES	inhibition at 100 µM [1] [%]	inhibition at 1 µM [2] [%]	inhibition at 10 µM [3] [%]
CO[C@H]1CC[C@@]2(C)C(CC[C@H]3[C@@H]4CC[C@H](C(C)NCCC(C)C)[C@@]4(C)CC[C@@H]32)C1 (some centres undefined)	21	–	–
CC(C)CCNC(C)[C@H]1CC[C@H]2[C@@H]3CCC4C[C@@H](O)CC[C@]4(C)[C@H]3CC[C@]12C (some centres undefined)	28	–	–
CC(C)CCNC(C)[C@H]1CC[C@H]2[C@@H]3CCC4CC(=O)CC[C@]4(C)[C@H]3CC[C@]12C (some centres undefined)	3	–	–
CO[C@@H]1CC[C@@]2(C)C(CC[C@H]3[C@@H]4CC[C@H](N(C)CCCC(C)C)[C@@]4(C)CC[C@@H]32)C1 (some centres undefined)	3	–	–
CC(C)CCCN(C)[C@H]1CC[C@H]2[C@@H]3CCC4C[C@@H](O)CC[C@]4(C)[C@H]3CC[C@]12C (some centres undefined)	26	–	–
CO[C@H]1CCC2(C)C(CC[C@@H]3[C@@H]2CCC2(C)[C@@H](N(C)CCCC(C)C)CC[C@@H]32)C1 (some centres undefined)	5	–	–
CC(C)CCCN(C)[C@H]1CCC2C3CC=C4C[C@@H](O)CCC4(C)C3CCC21C (some centres undefined)	78	–	29

Now from value to compound:

inhibition at 100 µM [1] [%]	inhibition at 1 µM [2] [%]	inhibition at 10 µM [3] [%]	SMILES
100	12	89	CCC(C)CNC(C)[C@H]1CC[C@H]2[C@@H]3CC=C4C[C@@H](OC)CC[C@]4(C)[C@H]3CC[C@]12C (some centres undefined)
93	10	75	CC(C)CCNC(C)[C@H]1CC[C@H]2[C@@H]3CC=C4C[C@@H](O)CC[C@]4(C)[C@H]3CC[C@]12C (some centres undefined)
99	14	86	CO[C@H]1CC[C@@]2(C)C(=CC[C@H]3[C@@H]4CC[C@H](C(C)NCCC(C)C)[C@@]4(C)CC[C@@H]32)C1 (some centres undefined)
86	–	30	CO[C@H]1CCC2(C)C(=CCC3C2CCC2(C)C3CC[C@@H]2N(C)CCCC(C)C)C1 (some centres undefined)
